Measurements gathered from unrelated publications.
Protocols differ between the studies behind these lines. pIC50: −log10 of the molar value.
Cell line: Vero
Observed: cell growth or viability

`Oc1ncnc2cc(Nc3nc(-c4ccccc4)cs3)ccc12` gave a pIC50 of less than 4.30 (MTT).
`Cc1ccc(C)n1-c1ccc(-c2nnc(-c3ccc(Br)cc3)[nH]2)cc1` gave a pIC50 of 3.64 (MTT; 72 h).
With `N=C1C(Cl)=C(N)C(=O)c2[nH]cc(C(O)CO)c21` (centres unmarked) the pIC50 was 4.85 (MTT; 72 h).
For `COc1ccc(CCNCc2c(N)nc(N)nc2C2CCCCC2)cc1`, the pIC50 was 4.68 (SRB).
With `Cc1ccc(C)n1-c1ccc(-c2nnco2)cc1` the pIC50 was 3.67 (MTT; 72 h).
For `C#Cc1cccc(Nc2ncnc3cc(OCCOC)c(OCCOC)cc23)c1`, the pIC50 was less than 4.52 (MTT).
The pIC50 of `CC(C)(C)Nc1c(-c2ccc(N)cc2)nc2cnccn12` is reported as 4.12 (MTT; 48 h).
With `O=c1[nH]cc(F)c(=O)[nH]1` the pIC50 was 5.28 (MTT; 72 h).
`Nc1c(-c2ccc([N+](=O)[O-])cc2)nc2cnccn12` gave a pIC50 of 4.10 (MTT; 48 h).
`Cc1ccc(-c2csc(Nc3ccc4c(O)ncnc4c3)n2)cc1` has a pIC50 of less than 4.30 (MTT).
`COc1cccc(CCNCc2c(N)nc(N)nc2C2CCCCC2)c1` has a pIC50 of 4.64 (SRB).
The pIC50 of `Oc1ncnc2cc(Nc3nc(-c4ccc(C(F)(F)F)cc4)cs3)ccc12` is reported as less than 4.30 (MTT).
`CC(C)(C)Nc1c(-c2ccccc2N)nc2cnccn12` gave a pIC50 of 4.07 (MTT; 48 h).
`COc1cc(OC)cc(-c2ccc(C(=O)NCc3c4c(c(C)[nH]c3=O)CCCC4)cc2)c1` has an IC50 of greater than 50 µg/mL (MTT; 72 h).
`CO[C@H]1/C=C/O[C@@]2(C)Oc3c(C)c(O)c4c(O)c(c(/C=N/N5CCN(C)CC5)c(O)c4c3C2=O)NC(=O)/C(C)=C\C=C\[C@H](C)[C@H](O)[C@@H](C)[C@@H](O)[C@@H](C)[C@H](OC(C)=O)[C@@H]1C` has an IC50 of greater than 1000 µg/mL (MTT; 48 h).
`Cc1[nH]c(=O)c(CNC(=O)c2ccc(F)nc2)c2c1CCCC2` gave an IC50 of greater than 50 µg/mL (MTT; 72 h).
With `COc1cccc2c1C(=O)c1c(O)c3c(c(O)c1C2=O)C[C@@](O)(C(=O)CO)C[C@@H]3O[C@H]1C[C@H](N)[C@H](O)[C@H](C)O1` the pIC50 was 4.85 (MTT; 48 h).
For `CC1(C)N=C(N)N=C(N)N1c1ccc(Cl)cc1`, the pIC50 was less than 4.00 (SRB).
The pIC50 of `CN(C)c1ccc(-c2nc3cnccn3c2NC(C)(C)C)cc1` is reported as less than 4.00 (MTT; 48 h).
The pIC50 of `Cc1ccc(C)n1-c1ccc(C(=O)NNC=O)cc1` is reported as 3.68 (MTT; 72 h).
`Nc1nc(N)c(CNCCc2ccccc2Cl)c(C2CCCCC2)n1` has a pIC50 of 4.68 (SRB).
`Nc1ccc(-c2nc3ccccn3c2NC2CCCCC2)cc1` gave a pIC50 of 4.05 (MTT; 48 h).
The pIC50 of `Oc1ncnc2cc(Nc3nc(-c4ccc(Br)cc4)cs3)ccc12` is reported as less than 4.30 (MTT).
For `NC1=NN(c2ccc([N+](=O)[O-])cc2[N+](=O)[O-])C(=O)C1=NNc1ccc(N=Nc2ccccc2)cc1`, the pIC50 was 4.35.
With `Nc1nc(N)c(CNCCc2ccc(Cl)c(Cl)c2)c(C2CCCCC2)n1` the pIC50 was 4.68 (SRB).
With `CC(C)(C)Nc1c(-c2ccc([N+](=O)[O-])cc2)nc2cnccn12` the pIC50 was 4.10 (MTT; 48 h).
`Nc1nc(N)c(CNCCc2cccc(Cl)c2)c(C2CCCCC2)n1` gave a pIC50 of 4.64 (SRB).
For `CC(C)(C)Nc1c(-c2ccccc2[N+](=O)[O-])nc2ccccn12`, the pIC50 was 4.11 (MTT; 48 h).
`Nc1nc(N)c(CNCCc2cccc(F)c2)c(C2CCCCC2)n1` gave a pIC50 of 4.60 (SRB).
For `Cc1ccc(C)n1-c1ccc(-c2nnc(-c3c(Cl)cccc3Cl)[nH]2)cc1`, the pIC50 was 3.64 (MTT; 72 h).
`N#Cc1nn(-c2ccc(N=Nc3ccccc3)cc2)c(=S)n(-c2ccccc2)c1=O` gave a pIC50 of 4.37.
`Nc1nc(N)c(CNCCc2ccc(F)cc2)c(C2CCCCC2)n1` has a pIC50 of 4.66 (SRB).
